Compound activity (PubChem)
Most compounds without a hit are left out; they make up all but 0.79% or so of the library.
bIAP act: increases bovine intestinal alkaline phosphatase activity. 0.17% of 200,000 active. purified bovine IAP, CDP-star luminescence, 30 min; active compounds read high; fold of DMSO-control signal, blank-subtracted. activation factor at 20 µM;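 active means activation factor of 2 or more at 20 µM, a signal rise over negative controls twice the positive control's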
hIAP block: blocks human intestinal alkaline phosphatase; 0.12% of 330,000 active; inhibition, % at 10 µM; purified IAP, CDP-Star luminescence, 30 min;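 active means inhibition reaching a set limit with compound at 10 µM in the primary screen, cut at about 35% in these data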;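 further: plate controls were DMSO wells with enzyme for no effect and no-enzyme buffer wells for full effect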
Target sequence (P09923 whole entry, looked up): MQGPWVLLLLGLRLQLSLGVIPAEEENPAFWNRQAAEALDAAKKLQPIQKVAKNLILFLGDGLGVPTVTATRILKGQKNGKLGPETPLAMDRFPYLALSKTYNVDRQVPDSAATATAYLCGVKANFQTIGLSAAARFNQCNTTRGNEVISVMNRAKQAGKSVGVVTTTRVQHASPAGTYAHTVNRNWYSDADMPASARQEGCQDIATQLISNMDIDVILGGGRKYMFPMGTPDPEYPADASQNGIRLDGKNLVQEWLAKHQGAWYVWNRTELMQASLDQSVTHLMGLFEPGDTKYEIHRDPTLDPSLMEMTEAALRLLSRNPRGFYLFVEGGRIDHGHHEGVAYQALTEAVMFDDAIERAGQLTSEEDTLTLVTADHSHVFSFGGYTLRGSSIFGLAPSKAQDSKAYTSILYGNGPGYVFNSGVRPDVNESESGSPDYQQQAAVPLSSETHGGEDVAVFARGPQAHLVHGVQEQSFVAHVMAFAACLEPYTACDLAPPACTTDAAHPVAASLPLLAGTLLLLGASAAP
mIAP act: increases mouse intestinal alkaline phosphatase activity; muIAP, CDP-Star luminescence, 30 min; active compounds read high; 1 = vehicle-only enzyme signal, 0 = enzyme-free wells; activation factor at 10 µM; 0.24% of 330,000 active; AID 2805;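 active means activation factor of at least 2 at 20 µM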
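System: Mouse IAP enzyme | Also added: CDP-Star substrate | Dosing: Compounds dispensed in DMSO | Schedule: 30 min enzyme-substrate-compound incubation at room temperature | Technique: Chemiluminescence readout | Control set: DMSO-only wells and no-enzyme negative control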
hIAP act: human IAP activation. activation factor at 10 µM. 0.16% of 330,000 active. purified human IAP, CDP-Star luminescence, 30 min; active compounds read high; 1 = vehicle-only enzyme, 0 = enzyme-free background. P09923;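 active means activation factor of the enzyme at least 2-fold when tested at 20 µM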
mIAP inh: blocks mouse intestinal alkaline phosphatase; purified mouse IAP, CDP-Star luminescence, 30 min; inhibition, % at 10 µM; 0.2% of 330,000 active; AID 2806;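 active means inhibition of at least 40% at 10 µM in the primary screen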;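 further: plate controls were DMSO with enzyme for no effect and no enzyme wells for full effect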
bIAP inhibitor: blocks bovine intestinal alkaline phosphatase activity; purified bovine IAP, CDP-star luminescence, 30 min; inhibition, % at 20 µM; AID 1019; 190,000 tested, under 10 active;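 active means over 50% inhibition of intestinal alkaline phosphatase at 20 µM in the single-dose screen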
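test system = bovine IAP enzyme | medium = DEA buffer 100 mM, pH 9.8, with MgCl2 1.0 mM, ZnCl2 0.02 mM | detection = luminescence | dosing = single compound dose of 20 µM, 2% DMSO final | incubation = 30 min reaction at room temperature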
hIAP act conf: human IAP activation confirmation; shares compounds with hIAP act; purified IAP, CDP-Star luminescence, 30 min; active compounds read low; activation (%Activity, negative = activation), % at 8.3 µM; 10% of 880 active;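 active means at least twofold enzyme activation in any of six single-dose repeats, which the averaged readout prints as negative percent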
Numbers without * were called inactive; i = inactive; nt = not tested or not shown.

SMILES	bIAP act	hIAP block	mIAP act	hIAP act	mIAP inh	bIAP inhibitor	hIAP act conf
c1ccc2[nH]c(SCc3cn4ccccc4n3)nc2c1	1.4	-46.0	1.06	1.46	-6.0	-40.9	nt
C[C@H](NC(=O)c1nc[nH]c1C(=O)N1CCc2ccccc2C1)C(=O)OC(C)(C)C	nt	-170.5	1.15	2.71*	-14.5	nt	-56.9
COc1cc([C@@H]2c3cc4c(cc3[C@@H](O[C@@H]3O[C@@H]5CO[C@@H](C)O[C@H]5[C@H](O)[C@H]3O)[C@H]3COC(=O)[C@H]23)OCO4)cc(OC)c1O	nt	14.6	1.05	0.854	-5.2	nt	nt
O=C(c1cccs1)N(c1ccc(Br)cc1)C1C=CS(=O)(=O)C1 (stereo unspecified)	1	-6.3	0.876	1.06	12.4	-3.6	nt
O=C1C=C(N2CCOCC2)c2ccccc2C1=O	nt	44.6*	1.04	0.554	-3.8	nt	2.6
CC(NC(=O)CSc1ncccn1)c1ccccc1 (stereo unspecified)	0.9	66.7*	1.05	0.333	-4.9	6.6	0.1
Cc1c(C#N)c(=O)c(-[n+]2ccccc2)c([S-])n1-c1ccc(Cl)cc1	nt	10.1	0.957	0.899	4.3	nt	nt
Cn1cccc1-c1cc(C(=O)N/N=C/c2cc(Br)ccc2O)[nH]n1	nt	-153.9	0.714	2.54*	28.6	nt	-2.1
COc1cc(C(=O)Nc2ccc(N3CCN(C(=O)c4ccc(C)cc4)CC3)cc2)cc(OC)c1OC	nt	-6.6	1.08	1.07	-7.8	nt	nt
O=C(NC1CCSc2ccccc21)c1cccc(OC(F)F)c1 (stereo unspecified)	nt	-9.7	0.966	1.1	3.4	nt	nt
CC(=C\c1ccccc1)/C=C1/SC(=S)N(C(C(=O)O)C(C)C)C1=O (stereo unspecified)	0.9	nt	nt	nt	nt	6.7	nt
O=C(Nc1ccc(Cl)c(Cl)c1)Oc1ccc(NC(=O)c2ccco2)cc1	1	-100.3	2.2*	2*	-119.9	-0.4	-70.1
COn1c(-c2ccc(Cl)cc2)nc2ccc(Cl)cc21	0.9	-2.0	0.97	1.02	3.0	7.6	nt
CC(=O)NNc1ncnc2c1cnn2-c1ccccc1	1.4	-204.5	0.812	3.04*	18.8	-44.0	-68.9
COc1ccc(N=c2scc(-c3ccc(S(=O)(=O)N4CCOCC4)cc3)n2CCCO)cc1	0.9	nt	nt	nt	nt	7.2	nt
CN(C)c1ccc(/C=C2/C=C(c3ccc4c(c3)CCCC4)OC2=O)cc1	nt	42.6*	0.667	0.574	33.3	nt	4.2
CCOC(=O)c1c(C)[nH]c(C(=O)N/N=C/c2cc([N+](=O)[O-])ccc2O)c1C	nt	-108.4	0.612	2.08*	38.8	nt	29.6
O=C(CN1CCN(S(=O)(=O)c2ccc3ccccc3c2)CC1)Nc1ccc2c(c1)CCC2	0.9	-103.7	0.828	2.04*	17.2	12.3	-3.1
C/C(CC(=O)Nc1ccc(C)c(Cl)c1)=N\NC(=O)c1cccc(O)c1	nt	-0.3	0.957	1	4.3	nt	nt
CN(Cc1cnn(C)c1)C(=O)C1CCC(=O)N(Cc2cccc(F)c2)C1 (stereo unspecified)	nt	45.1*	0.992	0.549	0.8	nt	-58.3
CCOC(=O)c1cnc(SCC(=O)c2ccccc2)nc1N	0.9	35.3*	0.961	0.647	3.9	9.9	-436.4*
COc1ccc(N2CCN(CCNC(=O)CCC(=O)NNc3nc4ccccc4c4nc(C)nn34)CC2)cc1	nt	-145.4	0.897	2.45*	10.3	nt	-24.0
CC(NC(=O)CN1CCN(CC(=O)Nc2ccccc2Cl)CC1)c1ccc(Br)cc1 (stereo unspecified)	nt	11.3	1.07	0.887	-6.8	nt	nt
O=C(Nc1nccs1)c1nc[nH]c1C(=O)N1CCc2ccccc2C1	nt	-109.1	0.945	2.09*	5.5	nt	-48.5
O=C(CC(=O)c1ccccc1)Nc1ccccc1	nt	7.2	0.954	0.928	4.6	nt	nt
SMILES	bIAP act	hIAP block	mIAP act	hIAP act	mIAP inh	bIAP inhibitor	hIAP act conf
Cc1ccc(-n2ncc3c(NNC(=O)Cc4ccccc4)ncnc32)cc1	1.1	-120.6	1.07	2.21*	-6.8	-7.3	9.9
Cc1ccc(S(=O)(=O)N2CCN(C(=O)CCn3cncn3)CC2)cc1	nt	36.0*	1.05	0.64	-5.4	nt	-52.8
O=C(Nc1ccncc1)Nc1cccc(C(F)(F)F)c1	nt	-2.7	1.08	1.03	-7.8	nt	nt
O=C(CC(=O)c1ccccc1)Nc1ccccn1	nt	42.2*	1.01	0.578	-1.2	nt	-15.7
COC(=O)c1nnn(-c2nonc2N)c1CSc1nc2ccccc2s1	1	9.7	0.946	0.903	5.4	0.9	nt
N#C/C(=N\Nc1ccc(S(=O)(=O)N2CCCCCC2)cc1)C(N)=S	0.9	37.3*	0.847	0.627	15.3	7.9	8.5
O=C(N/N=C/c1ccco1)c1cc(-c2ccc(Cl)s2)[nH]n1	1.3	-100.8	0.956	2.01*	4.4	-25.6	-66.2
COc1cccc(NC(=O)C2CCN(S(=O)(=O)c3ccc4c(c3)CC(C)N4C(C)=O)CC2)c1 (stereo unspecified)	nt	-7.4	1.3	1.07	-29.8	nt	nt
CN(C)C(CNc1ccc(C(F)(F)F)cc1[N+](=O)[O-])c1ccccc1 (stereo unspecified)	nt	-0.4	0.92	1	8.0	nt	nt
O=C(NCCN1CCOCC1)N1CCOCC1	0.9	15.4	0.909	0.846	9.1	13.4	nt
C/C=N/NC(=O)c1cc(Br)ccc1O	1.2	-22.7	1	1.23	-0.1	-18.4	nt
CC(C)c1ccc(NC(=O)c2ccc(NS(C)(=O)=O)cc2)cc1	1.1	-11.0	1.33	1.11	-33.2	-10.2	nt
CN(C)C(=O)OCc1c(-c2ccccc2)ncc2ccccc12	nt	-10.0	1.08	1.1	-7.7	nt	nt
Cc1ccc(N(CC(N)=O)C2SC(=O)N(C)C2=O)cc1 (stereo unspecified)	1.1	64.6*	0.908	0.354	9.2	-6.0	-76.3
Cc1cccc(NC(=O)CNC(=O)Cc2ccc3c(c2)OCCO3)c1C	nt	-12.8	1.02	1.13	-1.8	nt	nt
Cc1nc2c3ccccc3nc(NNC(=O)CCC(=O)NCCC(C)C)n2n1	1.1	-111.3	0.864	2.11*	13.6	-9.7	-64.4*
O=C(/C=C/c1ccc(O)cc1)c1ccc(NC2=C(N3CCCCC3)C(=O)c3ccccc3C2=O)cc1	0.6	35.3*	0.709	0.647	29.1	35.1	0.0
CCn1c(SCC(N)=O)nnc1-c1ccc(S(=O)(=O)N2CCN(C)CC2)cc1	1.1	-9.3	1.15	1.09	-14.8	-10.9	nt
Cc1ccc2oc(C(=O)N3CCCCCC3)c(C)c2c1	nt	45.6*	1.01	0.544	-1.1	nt	2.3
COc1c(-c2ccc(O)c(O)c2)oc2cc(O)cc(O)c2c1=O	nt	59.6*	0.687	0.404	31.3	nt	2.4
COc1ccccc1NC(=O)COc1coc(CN2CCN(c3ccccc3)CC2)cc1=O	nt	-10.3	1.03	1.1	-3.4	nt	nt
CCOC(=O)C1CCN(C(=O)CCC(=O)NNc2nc3ccccc3c3nc(C)nn23)CC1	nt	-174.8	0.812	2.75*	18.8	nt	-2.5
O=C(CCC(=O)N1CCN(c2ccccn2)CC1)c1ccc(Cl)s1	nt	-12.8	1.04	1.13	-4.0	nt	nt
